PP1 counter: PP1-alpha (human) inhibition in PP5 counter-screen | purified PP1alpha, OMFP fluorescence | inhibition, % at 6.7 µM | P62136 | actives 0.9% (n = 320,000) | AID 2235;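 active = inhibition above the mean inhibition of all tested compounds plus 3 SD, computed separately for each screening campaign, cut at about 15% in these data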
GSTO1 counter: GSTO1 inhibition, counter-screen for RBBP9 inhibitors; recombinant GSTO1, activity-based probe fluorescence polarization; inhibition, % at 5.96 µM; AID 1974; actives 1.1% (n = 300,000);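 active = inhibition above the campaign mean inhibition plus 3 SD, cut at about 35% in these data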;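 note: 0% = GSTO1-1 with DMSO and 100% = wells lacking GSTO1-1 enzyme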
TDP2 absorb: TDP2 (human) inhibition, absorbance primary screen; O95551; inhibition, % at 12.8 µM; AID 720702; actives 0.34% (n = 370,000); recombinant TDP2, T5PNP hydrolysis, p-nitrophenol absorbance 415 nm;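 active = inhibition above the mean of all tested compounds plus 3 SD, set per campaign, cut at about 25% in these data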;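 note: 0% = DMSO with enzyme and 100% = buffer with substrate but no TDP2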
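Assay system: Recombinant human TDP2 | Quantity: 120 nM TDP2 per well | Incubation: 2 h at 37 °C | Signal: Epi absorbance | Evaluation: Percent inhibition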
Apaf-1 inh: blocks human Apaf-1 apoptosome activity; O14727; reconstituted apoptosome caspase-3 activity, DEVD-Rh110 fluorescence; inhibition, % at 20 µM; actives 0.71% (n = 330,000); AID 489030; active = inhibition of at least 40% at 20 µM;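 note: plate controls were DMSO wells for no effect and DEVD-CHO caspase inhibitor wells for full effect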
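System: Apoptosome proteins | Medium: Hepes pH 7.5 with detergent and BSA | Also added: Cytochrome c trigger plus (Z-DEVD)2-Rh110 caspase-3 substrate | Incubation: 30 min compound preincubation, 50 min activation, room temperature | Detection: Rhodamine 110 fluorescence at Ex 480/Em 540 nm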
PP5 primary: PP5 (human) phosphatase inhibition; inhibition, % at 6.7 µM; actives 0.18% (n = 320,000); purified PP5c, OMFP substrate fluorescence; AID 1987;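 active = inhibition above the campaign's mean inhibition across all tested compounds plus 3 SD, cut at about 9.5% in these data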;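 note: 0% = DMSO only and 100% = 100 µM cantharidin control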
Target sequence (P53041 whole entry, looked up): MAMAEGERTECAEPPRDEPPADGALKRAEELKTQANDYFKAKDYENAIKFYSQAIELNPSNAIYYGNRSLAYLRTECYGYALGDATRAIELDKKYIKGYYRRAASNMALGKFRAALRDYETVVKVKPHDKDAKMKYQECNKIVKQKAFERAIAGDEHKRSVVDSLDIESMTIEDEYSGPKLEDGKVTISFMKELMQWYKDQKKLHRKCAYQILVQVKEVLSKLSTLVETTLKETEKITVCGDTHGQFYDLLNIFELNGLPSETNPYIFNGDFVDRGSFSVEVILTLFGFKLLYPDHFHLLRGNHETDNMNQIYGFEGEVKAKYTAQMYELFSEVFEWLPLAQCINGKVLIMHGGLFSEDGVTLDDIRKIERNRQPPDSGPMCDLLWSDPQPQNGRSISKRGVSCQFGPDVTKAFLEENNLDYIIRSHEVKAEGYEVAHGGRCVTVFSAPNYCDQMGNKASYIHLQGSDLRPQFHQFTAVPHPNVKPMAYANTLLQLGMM
GSTO1 confirm: confirmation of human GSTO1 inhibitors; shares compounds with GSTO1 counter; recombinant GSTO1, probe fluorescence polarization; inhibition, % at 5.96 µM; actives 54% (n = 2,400);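 active = inhibition above the primary screen's cutoff, its mean inhibition plus 3 SD, cut at about 35% in these data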;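 note: loss of polarization as inhibitors block binding of rhodamine sulfonate ester activity probe; 0% = GSTO1 with DMSO and 100% = wells lacking GSTO1 enzyme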
PP5 inh confirm: PP5 (human) inhibition, confirmation; shares compounds with PP5 primary; Purified PP5, fluorogenic phosphatase substrate, fluorescence; inhibition, % at 6.7 µM; actives 22% (n = 460); AID 2331; in the data active = inhibition above about 9.5%
PP1 counter 3x: PP1 phosphatase inhibition, counter-screen for PP5 inhibitors; actives 4% (n = 460); PP1 enzyme, fluorescent phosphatase substrate; inhibition, % at 6.7 µM; shares compounds with PP5 primary; in the data active = inhibition above about 16%
PP1 inh confirm: confirmation of human PP1 phosphatase inhibitors; inhibition, % at 6.7 µM; shares compounds with PP1 counter; purified PP1alpha, OMFP substrate fluorescence; actives 52% (n = 1,900);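 active = mean PP1 inhibition above a set limit taken from the earlier primary screen, cut at about 15% in these data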
PP5 inh counter: counter-screen for PP1 inhibitors: human PP5 phosphatase inhibition | shares compounds with PP1 counter | purified PP5c, OMFP fluorescence | inhibition, % at 6.7 µM | actives 4% (n = 1,900);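 active = mean PP5 inhibition over triplicate wells above about 9.5% taken from the earlier PP1 screen, limit read from the data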
Apaf-1 inh conf: confirmation of Apaf-1 inhibitors | inhibition, % at 20 µM | actives 25% (n = 1,800) | reconstituted apoptosome, caspase-3 DEVD-Rh110 fluorescence | AID 504614 | shares compounds with Apaf-1 inh;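 active = mean inhibition of at least 40% at 20 µM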;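 note: plate controls were DMSO wells for no effect and DEVD-CHO caspase inhibitor control wells for full effect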
Rh110 interf inh: counter-screen for Apaf-1 inhibitors: fluorescence interference | AID 504615 | 1,800 tested, under 10 active | activation (fluorescence interference), % at 20 µM | shares compounds with Apaf-1 inh | Rh110 fluorescence interference, quenched caspase reaction;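 active = signal rise of 40% or more at 20 µM, treated as a fluorescence artifact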
Fluor interf inh: shows fluorescence interference in the Apaf-1 inhibitor assay format. fluorescence interference counterscreen, Apaf-1 assay format. AID 588538. IC50, µM. shares compounds with Apaf-1 inh. 460 tested, under 10 active; call rule not given here
An asterisk follows results filed as active; x = no result given. Hits are enriched below; roughly 2.1% of the tested compounds scored in any of these assays.

SMILES | PP1 counter | GSTO1 counter | TDP2 absorb | Apaf-1 inh | PP5 primary | GSTO1 confirm | Apaf-1 inh conf | Rh110 interf inh | Fluor interf inh | others
COCCn1c(N)c(C(=O)OCc2ccccc2)c2nc3ccccc3nc21 | 1 | 70* | 14 | 94* | 7 | 58* | 8 | 1 | x
Cn1c(CNc2ccc(Cl)cc2)nc2ccccc21 | -1 | 7 | -14 | 12 | 3 | x | x | x | x
O=C1C(c2ccccc2)=[N+]([O-])c2ccccc21 | -3 | 64* | 11 | 85* | 10* | 48* | 87* | 1 | >100 | PP5 inh confirm=36*;PP1 counter 3x=88*
Cc1cc(C)c(S(=O)(=O)/N=C2\C=C(Nc3ccc(C(=O)O)cc3)C(=O)c3ccccc32)c(C)c1 | 7 | 85* | 84* | 89* | 6 | 89* | 92* | 18 | >100
CCNC1=C(Cl)C(=O)c2ccccc2C1=O | -2 | 70* | 10 | 51* | 3 | 8 | 36 | 5 | x
NC1=NC[C@@H](Cc2ccc(O)cc2)N1CCc1cc(C(F)(F)F)cc(C(F)(F)F)c1 | 3 | 2 | 0 | 31 | 1 | x | x | x | x
CCN(CC(=O)Nc1c(F)cccc1F)C(=O)/C=C/c1ccc2ccccc2n1 | 22* | 62* | -7 | 27 | -2 | 32 | x | x | x | PP1 inh confirm=4;PP5 inh counter=-4
Cc1ccc(-n2nc3cc(C)c(N)cc3n2)cc1 | 5 | 23 | 2 | 30 | 4 | x | x | x | x
c1coc(-c2nnc(-c3ccco3)nn2)c1 | 5 | 68* | 10 | 84* | 3 | 38* | 58* | 6 | >100
CC(C)CC(NS(=O)(=O)c1ccccc1)C(=O)O (centres undefined) | -5 | 4 | 8 | -10 | 2 | x | x | x | x
CCCCN(C(=O)c1cccc(-n2cccc2)c1)c1c(N)n(Cc2ccccc2)c(=O)[nH]c1=O | 34* | 58* | 14 | 19 | 2 | 3 | x | x | x | PP1 inh confirm=0;PP5 inh counter=-6
Clc1cccc(CSc2ncnc3sc4c(c23)CCCC4)c1 | x | x | 0 | x | x | x | x | x | x
COC(=O)[C@H](Cc1c[nH]c2ccccc12)NC(=O)CCCc1c[nH]c2ccccc12 | 0 | 5 | 7 | -4 | 0 | x | x | x | x
CCN(C(=S)NCc1ccccc1)c1cccc2ccccc12 | -1 | 2 | -13 | 9 | 0 | x | x | x | x
Cc1cccc(N=C2C(=O)Nc3c(Cl)cccc32)c1 | -2 | 16 | 9 | 1 | -1 | x | x | x | x
CC1=NN(c2ccc(C)cc2)C(=O)/C1=C\c1ccc(Br)s1 | 4 | 40* | 16 | 89* | 1 | 12 | 18 | 5 | x
CCCCNC(=O)C[C@H]1C[C@@]2(C(=O)OC)C(=C[C@H](COCc3ccccc3)O[C@@H]2C)N(Cc2cccc3ccccc23)C1=O | x | x | 2 | x | x | x | x | x | x
O=C1C(Cl)=C(NCCN2CCCCC2)C(=O)c2ccccc21 | -4 | 71* | x | 68* | 3 | 52* | 79* | 21 | >100

Source: PubChem
